Calls of active or inactive are those of the source. The calls are words filed in the database; no cut-off is given here.

As usually defined, the inhibition is the change of the read-out against control, counted positive when it falls.

For test [1], the target named is T1, von Hippel-Lindau disease tumor suppressor/Protein arginine N-methyltransferase 5 (Homo sapiens, UniProt O14744+P40337). As to the kind of experiment: Induction of VHL-mediated PRMT5 degradation in human MCF7 cells at 1 to 5 uM incubated for 6 days by Western blot analysis. Format: cell-based. Conditions: dose microM 1-5, time 6.0 day. In outline:
(§1)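 MCF-7 cells treated 6 d (0.2, 1 and 5 μM for initial screen, or indicated concentrations). RIPA lysates immunoblotted for PRMT5. Band intensity quantified by densitometry to derive DC50 and Dmax as mean ± SD from three independent experiments; screening blots representative of at least two.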
(In general: In western blotting, separated proteins are transferred to a membrane and probed.)

In test [2] the target is T1, von Hippel-Lindau disease tumor suppressor/Protein arginine N-methyltransferase 5. As to the kind of experiment: Induction of VHL-mediated PRMT5 degradation in human MCF7 cells at 5 uM incubated for 6 days by Western blot analysis. The class given is cell-based. To be noted: time 6.0 day. An outline of the steps: as §1
The test system of test [3] is MCF7. As to the kind of experiment: Antiproliferative activity against human MCF7 cells at 0.1 to 10 uM incubated for 6 days by CellTiter-Glo assay. Format: functional, cell-based. To be noted: dose microM 0.1-10, time 6.0 day. An outline of the steps: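 MCF-7 in DMEM + 10% FBS at 37 °C, 5% CO2. Cells exposed to graded concentrations for 6 d, medium with compound refreshed every other day. CellTiter-Glo luminescence, expressed as viability relative to DMSO control; mean ± SD, n = 3.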
Background: In ATP-based viability assays light output follows the ATP content of the culture.

Test [4] has as its target PRMT5/MEP50 complex (Homo sapiens) (UniProt O14744+Q9BQA1). As to the kind of experiment: Inhibition of human PRMT5/MEP50 assessed as reduction in methyltransferase activity at 5 uM using histone 4 peptide as substrate in presence of [3H]SAM incubated for 30 mins. Format: protein-complex assay.
Test [5] deals with T1, von Hippel-Lindau disease tumor suppressor/Protein arginine N-methyltransferase 5. As to the kind of experiment: Induction of VHL-mediated PRMT5 degradation in human MCF7 cells at 0.2 to 5 uM incubated for 6 days by Western blot analysis. Format: cell-based. Conditions: dose microM 0.2-5, time 6.0 day. In outline: as §1
The subject of test [6] is A549. As to the kind of experiment: Antiproliferative activity against human A549 cells assessed as reduction in cell viability at 0.1 to 10 uM supplemented with fresh medium containing compound every other day for 6 days by CellTiter-Glo assay. Format: functional, cell-based. Conditions: dose microM 0.1-10, time 6.0 day. In outline: (§2)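 HeLa, A549 and A172 grown in DMEM + 10% FBS; Jurkat in RPMI 1640 + 10% FBS; all at 37 °C, 5% CO2. Cells seeded, then treated 6 d with test agent, medium plus compound renewed every other day. Viability read by CellTiter-Glo and normalized to DMSO-treated cells; mean ± SD, n = 3.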

Test [7] relates to Jurkat. As to the kind of experiment: Antiproliferative activity against human Jurkat cells assessed as reduction in cell viability at 0.1 to 10 uM supplemented with fresh medium containing compound every other day for 6 days by CellTiter-Glo assay. Conditions: dose microM 0.1-10, time 6.0 day. Format: functional, cell-based. An outline of the steps:
as §2

Test [8] deals with T1, von Hippel-Lindau disease tumor suppressor/Protein arginine N-methyltransferase 5. As to the kind of experiment: Induction of VHL-mediated PRMT5 degradation in human MCF7 cells assessed as reduction in SDMA level incubated for 6 days by Western blot analysis. The class given is cell-based. Conditions: dose microM 0.1-3, time 6.0 day. In outline: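 SDMA read-out: MCF-7 cells given 0.1, 0.3, 1 or 3.0 μM for 6 d; global symmetric dimethylarginine detected on western blot with anti-SDMA antibody.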

Test [9] has as its system HeLa. As to the kind of experiment: Antiproliferative activity against human HeLa cells assessed as reduction in cell viability at 0.1 to 10 uM supplemented with fresh medium containing compound every other day for 6 days by CellTiter-Glo assay. The class given is functional, cell-based. To be noted: dose microM 0.1-10, time 6.0 day. An outline of the steps:
as §2

The subject of test [10] is A 172. As to the kind of experiment: Antiproliferative activity against human A172 cells assessed as reduction in cell viability at 0.1 to 10 uM supplemented with fresh medium containing compound every other day for 6 days by CellTiter-Glo assay. The class given is functional, cell-based. Conditions: dose microM 0.1-10, time 6.0 day. In outline: as §2

T1 sequence (O14744 whole entry, looked up): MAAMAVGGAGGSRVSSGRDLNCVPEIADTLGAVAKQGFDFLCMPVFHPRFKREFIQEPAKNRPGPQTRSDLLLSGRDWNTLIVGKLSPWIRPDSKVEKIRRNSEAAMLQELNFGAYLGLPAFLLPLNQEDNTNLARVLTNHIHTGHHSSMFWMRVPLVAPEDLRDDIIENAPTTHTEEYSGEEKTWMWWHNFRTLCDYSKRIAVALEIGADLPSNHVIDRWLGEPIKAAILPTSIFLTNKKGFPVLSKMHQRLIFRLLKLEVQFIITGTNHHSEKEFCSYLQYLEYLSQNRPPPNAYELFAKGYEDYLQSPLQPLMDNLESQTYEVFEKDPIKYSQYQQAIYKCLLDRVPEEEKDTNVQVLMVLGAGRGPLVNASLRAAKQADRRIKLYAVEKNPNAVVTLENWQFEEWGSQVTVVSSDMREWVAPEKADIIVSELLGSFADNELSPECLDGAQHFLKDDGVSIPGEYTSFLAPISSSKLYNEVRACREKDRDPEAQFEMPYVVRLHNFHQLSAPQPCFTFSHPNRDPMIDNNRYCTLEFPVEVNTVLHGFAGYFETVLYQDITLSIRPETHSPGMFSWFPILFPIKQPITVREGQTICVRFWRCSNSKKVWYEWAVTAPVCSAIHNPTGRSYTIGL
T1 sequence (P40337 whole entry, looked up): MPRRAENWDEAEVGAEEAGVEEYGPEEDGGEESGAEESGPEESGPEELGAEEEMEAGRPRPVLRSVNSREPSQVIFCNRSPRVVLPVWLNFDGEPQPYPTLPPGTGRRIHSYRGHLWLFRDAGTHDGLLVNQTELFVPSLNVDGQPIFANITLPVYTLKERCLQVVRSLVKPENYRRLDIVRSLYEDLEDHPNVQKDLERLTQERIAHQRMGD

With `Cc1ncsc1-c1ccc(CNC(=O)[C@@H]2C[C@@H](O)CN2C(=O)[C@@H](NC(=O)COCCOCCOCCOCCOCC(=O)N2CC(Nc3cc(C(=O)NC[C@H](O)CN4CCc5ccccc5C4)ncn3)C2)C(C)(C)C)cc1`, the outcome in test [1] was Active.
Regarding `Cc1ncsc1-c1ccc([C@H](C)NC(=O)[C@@H]2C[C@@H](O)CN2C(=O)[C@@H](NC(=O)COCCOCCOCCOCCOCC(=O)N2CC(Nc3cc(C(=O)NC[C@H](O)CN4CCCCC4)ncn3)C2)C(C)(C)C)cc1`, the outcome in [2] and in [3] was inactive. Besides, the inhibition in [4] came out at 58%.
With `Cc1ncsc1-c1ccc(CNC(=O)[C@@H]2C[C@@H](O)CN2C(=O)[C@@H](NC(=O)CCOCCOCCC(=O)N2CC(Nc3cc(C(=O)NC[C@H](O)CN4CCc5ccccc5C4)ncn3)C2)C(C)(C)C)cc1`, in [5], the outcome was inactive.
On the same count and under the same terms, the same measure for `Cc1ncsc1-c1ccc(CNC(=O)[C@@H]2C[C@@H](O)CN2C(=O)[C@@H](NC(=O)COCC(=O)N2CC(Nc3cc(C(=O)NC[C@H](O)CN4CCc5ccccc5C4)ncn3)C2)C(C)(C)C)cc1`: “inactive”.
Regarding `O=C(NC[C@H](O)CN1CCc2ccccc2C1)c1cc(NC2COC2)ncn1`, the outcome in test [6], in test [7], in [9] and in test [10] was Active. Besides, the outcome in test [2] was inactive. In [8], the Activity entry was “Dose-dependent effect”.

The values are drawn from ChEMBL document CHEMBL4725349, “Discovery of First-in-Class Protein Arginine Methyltransferase 5 (PRMT5) Degraders” (J Med Chem, 2020).
